# Results reported in the EternaBench riboswitch data.
# System: MS2 coat protein
# Experiment: apparent Kd, MS2 coat protein; higher = weaker binding; RNA-MaP array; FMN 200 µM where present
# Outline: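 Stalled E. coli RNA polymerase produced the designs on Illumina sequencing-chip clusters. SNAP-549-labelled MS2 coat protein was added from 0.7 or 1.5 nM, doubling to 3 µM, without and then with constant ligand, in 100 mM Tris-HCl pH 7.5, 80 mM KCl, 4 mM MgCl2, BSA, DTT, yeast tRNA and Tween-20. The apparent Kd is the median of filtered per-cluster fits of green signal normalised to red-channel RNA signal and control-cluster median Fmax.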
# [1] = designed as: OFF switch for flavin mononucleotide, no ligand
# [2] = ligand present: flavin mononucleotide, designed as: OFF switch for flavin mononucleotide
# [3] = designed as: ON switch for flavin mononucleotide, no ligand
# [4] = ligand present: flavin mononucleotide, designed as: ON switch for flavin mononucleotide
Sequence,apparent Kd [1] [nM],apparent Kd [2] [nM],apparent Kd [3] [nM],apparent Kd [4] [nM]
UGUGUGUCAGGAUAUCGCGCGCGCGCGGAAAUGUGUGUGUGUGAGAAGGGACAUGAGGAUCACCCAUGUGCGCG,115,263,–,–
GGAGAACAUGAGGAUCACCCAUGUGGAUGGGCGCUAGGAUAUGCGGGAGGGUGAAGAGAAGCAGAAGGAGUGGAUA,–,–,77.6,76.1
UGAGAUCAUGUAGGAUAUGCAUGGCGAAGCUACGCAGAAGGACAUGAGGAUCACCCAUGUUAUAGCUACCCAGUUCGGUGGCAA,44.4,86.7,–,–
CCGUUGGGCUAGAAGGCUCCGGGAGGGCCGCGGAGAGGAUAUAGCACAUGAGGAUCACCCAUGUGGUAUGACCUUAUGUAAUCA,37.4,82.7,–,–
UUUAUGUAAGGAUAUGCGGGCGGGCGUGAAAAUGUUUGUUUGUAGAAGGUACAUGAGGAUCACCCAUGUAGUGG,145,201,–,–
GGGCGGCGAGGAUAUGCAGGGCGGGCGCGCGGGCGCGCGCGACAUGAGGAUCACCCAUGUAGAAGGCGCCGGGC,19.1,129,–,–
AAAACUUCAGAGAAGGACCCAUCGGCGAGAUGGGUAGGAUAUCUGACUUGAGGUGUCCUGACAUGAGGAUCACCCAUGUAUAAA,418,61.4,–,–
CGUGUACGAGGAUAUAGAUUAGGCGACAUGAGGAUCACCCAUGUGAUCAAUCUAUUUGGUUUAGAAGGUGUACAUG,16.7,17.6,–,–
AUAUCAUACCAAGGAUAUUUAGGAUUUGUGUAGACAUGAGGAUCACCCAUGUGGCGUUAGUCACGGGAGAAGGUGGUAUGAUAU,–,–,622,105
AUGGGACAUGAGGAUCACCCAUGUUAGGAUAUCUCCUUAGUAACGAUCAGGCUAUAGGAGAGAAGGAACGGUCC,258,272,–,–
CAUACACAUGAGGAUCACCCAUGUGAGGAUAUGAAUACGUUGUCCGUAGGCGACGUGAUCAGAAGGCGCUUGGU,45.4,61.8,–,–
GCAAAGCCUGACAUGAGGAUCACCCAUGUUAGAUUGUUAUGUCAGGAUAUUGUCUAGAAACUAGACAAGAAGGGAUGCUUUGCA,–,–,463,27.3
CGUGUACGAGGAUAUAGAUUGAAUGACAUGAGGAUCACCCAUGUGAUCGAUCUAUUUGAUUUAGAAGGUGUACAUG,14,16.9,–,–
UUCAUGUGAGGAUAUAAAAUGAAUAUAAAUUAUUAUCUUGAUUAGAAGGCACAUGAGGAUCACCCAUGUCUGAA,33.1,47.9,–,–
AAUUUACAGCUAGGAUAUACAUGAGGAUCACCCAUGUAAUGAUUGGAUCUUAUGAUCGUAUCAGUGUAGAAGGAGCAAAUAAGA,13.4,28.4,–,–
AAAAAAAAAAGUCAGGAUAUGCAGGGCGGGACAUGAGGAUCACCCAUGUGGCGGAAAAAAAAAAAGCAGAAGGGACGAAUAAAAAA,–,–,53.2,27.4
UUAAUUAAAGUGAGGAUAUCUAGAGCCUCGGCUCUAGAGAAGGCACAUGAGGAUCACCCAUGUCUCAAUUAAUU,15.7,26.8,–,–
GCACUUAAGUUAGGAUAUGGAUCGGAAAACGAUCCAGAAGGAAUAUGGGAACAUGAGGAUCACCCAUGUUCCACAGACAAGUGC,–,–,47.5,24.4
GCUUGUAGAGGAUAUACAAGGGCCUUAGCGAAUAACACCGCACAUGAGGAUCACCCAUGUAGAAGGCUACCACC,15.6,77.6,–,–
UGUUGUAUUACAGGAUAUCUAUUAUGUUUAUUUAGAGAAGGGUAUUCACAUGAGGAUCACCCAUGUAUAUACGAGGAAGUUGUG,–,–,54.8,56.2
CUCCUGCAAGGAUAUACAUAGUGACGUCUGUUUAAUCUUAAACAUGAGGAUCACCCAUGUAGAAGGUGCGUCAC,16.7,18.1,–,–
GGUACCAUCACAGGAUAUCGUAUCCUUUGGGUACGAGAAGGGUGAUAACAUGAGGAUCACCCAUGUGGUACCGGGCGUGAGCCC,–,–,1340,323
GCCUUACCGGUCAGGAUAUACAUUUGUCACUCCUUGUAGAAGGGACAUGAGGAUCACCCAUGUACAUUACAUUC,29,28.6,–,–
CCUGCACAUGAGGAUCACCCAUGUCAGGAUAUCUCGCCGCGAAGAGCAACACGGUAUUAGAGAAGGGACACGGG,28.1,36.5,–,–
AGAUGGUAGAUAGGAUAUCAUGUGCUGACAUGAGGAUCACCCAUGUAGGGACGUCAGUCCAAUUAUGAGAAGGAUCUACCAUCU,–,–,61,39.3
GUAUCAUACCAAGGAUAUUUAGGACUUGUGUAGACAUGAGGAUCACCCAUGUGGCGUUAGUCACGGGAGAAGGUGGUAUGAUAC,–,–,78.5,18.8
GGCAGCGGACAAGGAUAUAAGACGCAGACCAAAUUAGAAGGUGUUAUCUGGCAAUGCGAAAGCAGACAUGAGGAUCACCCAUGU,–,–,66.3,65.1
AACUCGUCAGGAUAUGCGCGCAGUUGCUGCGCUUCGCCGUUGCAGAAGGGACAUGAGGAUCACCCAUGUAGGUC,35.8,43.5,–,–

Sequence,apparent Kd [1] [nM],apparent Kd [2] [nM],apparent Kd [3] [nM],apparent Kd [4] [nM]
UUACUAUUGCAGAAGGCGCAAUAAUAUAUAAAGUGAGGAUAUGCAACAUGAGGAUCACCCAUGUUUCACCCAUAUGAGGAUCAC,6.93,7.32,–,–
GCCAUCGCGUGAGGAUAUGCUCCGGUUUCCGGAGCAGAAGGCAUGUCAUAAGACAUGAGGAUCACCCAUGUAGUCAAGAUGGCA,–,–,270,11.4
AAAAAGCGAGGAUAUACGAGUCAAAGAAAAGACAAGGAGAAACAUGAGGAUCACCCAUGUAGAAGGCGCAAAAA,20.5,23.3,–,–
AAGGAUCGAGGAUAUACAUAGAUACAGAUACAUGUAGACCUACAUGAGGAUCACCCAUGUAGAAGGCGAUCCUA,22.4,54.7,–,–
GGGUACAUCGGAGGAUAUCAUGUAAAUACAUGAGGAUCACCCAUGUCAAUGGAGACAUCGGAGAUUGAGAAGGCCGAUGUACCG,–,–,86.1,340
AGGUAACAUGAGGAUCACCCAUGUCAGGAUAUCAGUAAGAUUAGAAUAGAGUAGAGGAUGAGAAGGGACUAUAU,47,41.8,–,–
GCGAAUUAGUGAGGAUAUACAUAAUUUAAAACUGUAGAAGGCACAAUCCUCAAGACAUGAGGAUCACCCAUGUGGUAUUACGCU,138,861,–,–
AUCAGGUCGUCAGGAUAUACGUCACUGCGUCAGCAGUGUGGUAAGAUCACAUGAGGAUCACCCAUGUAGAAGGGACGAGCUGAU,13.2,311,–,–
GUGUAGGUAGGAUAUACAUGAGGAUCACCCAUGUGAAUAAGAUAGAAUAAGAUAAAGUGUAGAAGGGCUAGUGU,39.6,31.9,–,–
UAUAUAAUUAAGAGCUGGAAUAAAACAUGAGGAUCACCCAUGUAGGAUAUCAGCACGAUAAGUGCUGAGAAGGACAACCAGCUC,15.8,16.9,–,–
ACUUGUUAGUAGAAGGUAGUUAUUAUAUUAAUCAUGUAUACAUGAGGAUCACCCAUGUUGAUUUCUAAGGAUAUACAUCGAUAG,81.4,59,–,–
CGGCGGAAAGGAUAUGCAGUAAUAUCCAAAUGUGGGCCACGACAUGAGGAUCACCCAUGUAGAAGGUUCAGCCG,14.7,13.6,–,–
GGUACCAUGUAGAAGGCAGAUCUGAUUCAGAUCUGAGGAUAUACAUGAGGAUCACCCAUGUAAAGGCACCGCACGAGAGUGCAA,32.4,108,–,–
GGAUAGGACAGAGGAUAUACGUGCUAGAGAUACUAGCAAAAUUUCCUCACAUGAGGAUCACCCAUGUAGAAGGUUGUCCUAUCG,5.14,11.8,–,–
AUGUGGUGCGUAGGAUAUCAUUGAGGGAAACCCUGAGAAGGACGUGAGGACAUGAGGAUCACCCAUGUGGAUCACCCAUGUCAU,196,253,–,–
UCUAUGUAGAUUCAUCAAUACAGUAAGGAUAUGAGAUACAUGAGGAUCACCCAUGUGCAUGUGGAUUAGAAGGUACAAUUAACU,293,188,–,–
GAUUAUAAGUAAGGAUAUGUAUAUGAAACAUCUACAGAAGGUACAUGAGGAUCACCCAUGUUCUUGCAGCGUGACUAUGUAAUC,24,27.9,–,–
ACAUGAGAUCGAGGAUAUUUUGUACCUACAUGUGACAUGAGGAUCACCCAUGUGGUAAGUAUGAGAAAGAAGGCGAAGAUAUGU,–,–,41.4,22.1
AUGGAUAUCACAGGAUAUGAUAUGGAUACCAUAUCAGAAGGGUGAUCCAUCCUAUGUAAAUACAUGAGGAUCACCCAUGUGUCC,–,–,15.1,31.6
GCACUGGAUGUAGGAUAUCAGGACGAUAAGUCCUGAGAAGGACAUGAGGAUCACCCAUGUGUUAAAACCAGUGCAUAUAAUAUA,13.8,20.6,–,–
GAUCCACAUGAGGAUCACCCAUGUGAGGAUAUGAUACUAUGUACUUCGGUACAUAGUAUCAGAAGGCACGGGUC,84.1,206,–,–
AACAUCGCAGGAUAUUCGUGCUCAGACAUGAGGAUCACCCAUGUUUGGUGGGUUGGAGAAGGAGAAGGGCGAUGGA,103,137,–,–
AAAUUCAGAGGAUAUGCGCAUAGAUAAGACUUUGUUUCUUAACAUGAGGAUCACCCAUGUAGAAGGCUGUACCC,17.9,20.1,–,–
AUCAAUCAUGUAGGAUAUGCGUGGCGAAGCUAUGCAGAAGGACAUGAGGAUCACCCAUGUCUUUCUGUCUGCGUACGGACAGGA,19.4,72.9,–,–
UUAGCAACAUGAGGAUCACCCAUGUAGGAUAUCGCUAUUGUAAUCAUGAAACAUGAUUACAAUAGCGAGAAGGACAUAUGCUAU,10.1,11.7,–,–
GAAAAACAUGAGGAUCACCCAUGUGUAAACAAGGGAGGAUAUACAAAGACGUAAGUCAAAGUAGAAGGCCUAAAAG,–,–,25,9.6
AAAGACAGACAUGAGGAUCACCCAUGUUACGAAGAUAAUGGGAGAAGGGCGAUUGCAAAGCAAUCGCAGGAUAUUCGUAUUGUC,–,–,21.1,8.93
